Assay results reported in ChEMBL document CHEMBL3259723, “Membrane active vancomycin analogues: a strategy to combat bacterial resistance” (J Med Chem, 2014).
The source made the active and inactive calls. The calls are words filed in the database; no cut-off is given here.

Columns and labels:
[1] = test system: Staphylococcus aureus; experiment: Antibacterial activity against methicillin-sensitive Staphylococcus aureus MTCC 737 assessed as growth inhibition by broth microdilution method; format: functional
Outline: (§1)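 Broth microdilution per CLSI; compounds serially diluted in autoclaved water. Bacteria grown 6 h in suitable media, diluted to 10⁵ CFU/mL; compound added to bacterial suspension, incubated at 37 °C, OD600 read. Triplicate wells, experiment done at least twice; mean OD versus concentration sigmoidally fitted, MIC taken where OD equals no-bacteria control.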

[2] = test system: Staphylococcus aureus; experiment: Antibacterial activity against methicillin-resistant Staphylococcus aureus ATCC 33591 assessed as growth inhibition by broth microdilution method; format: functional
Outline: (§2)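 Broth microdilution per CLSI; compounds serially diluted in sterile water, added to bacteria at 10^5 CFU/mL (diluted from 6 h cultures). Incubated at 37 °C, OD600 read. Triplicate wells, experiment done at least twice. Mean OD plotted against concentration and fitted sigmoidally; MIC taken where OD matches the no-bacteria control.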

[3] = test system: Staphylococcus aureus; experiment: Antibacterial activity against vancomycin-intermediate-resistant Staphylococcus aureus assessed as growth inhibition by broth microdilution method; format: functional; outline: as §2
[4] = test system: Enterococcus faecium; experiment: Antibacterial activity against vancomycin-sensitive Enterococcus faecium ATCC 19634 assessed as growth inhibition by broth microdilution method; format: functional; outline: as §1
[5] = test system: Enterococcus faecium; experiment: Antibacterial activity against vancomycin-resistant VanA phenotype of Enterococcus faecium ATCC 51559 assessed as growth inhibition by broth microdilution method; format: functional; outline: as §2
[6] = test system: Staphylococcus aureus; experiment: Antibacterial activity against methicillin-resistant Staphylococcus aureus ATCC 33591 assessed as induction of membrane depolarization at 10 uM measured for 10 mins by DiSC3(5) dye-based spectrofluorometric analysis; format: functional, organism-based
Outline: (§3)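 Membrane potential assay with DiSC3(5): dye added to cells until maximal uptake, seen as a fluorescence minimum (about 10 min). Compounds then added and depolarization followed as the fluorescence increase over a further 10 min.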

[7] = test system: Enterococcus faecium; experiment: Antibacterial activity against vancomycin-resistant VanA phenotype of Enterococcus faecium ATCC 51559 assessed as induction of membrane depolarization at 10 uM measured for 10 mins by DiSC3(5) dye-based spectrofluorometric analysis; format: functional, organism-based; outline: as §3
[8] = test system: Staphylococcus aureus; experiment: Antibacterial activity against methicillin-resistant Staphylococcus aureus ATCC 33591 assessed as induction of cytoplasmic membrane permeabilization at 10 uM measured for 10 mins by propidium iodide uptake assay; format: functional, organism-based
Outline: (§4)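 Mid-log (6 h) cells harvested at 4 °C, washed and resuspended in PBS pH 7.2. Compound added to cells with 10 μM propidium iodide. Fluorescence (ex 535/em 617 nm) monitored 10 min at RT; the rise in PI fluorescence taken as inner membrane permeabilization.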

[9] = test system: Enterococcus faecium; experiment: Antibacterial activity against vancomycin-resistant VanA phenotype of Enterococcus faecium ATCC 51559 assessed as induction of cytoplasmic membrane permeabilization at 10 uM measured for 10 mins by propidium iodide uptake assay; format: functional, organism-based; outline: as §4
[10] = test system: Enterococcus faecium; experiment: Antibacterial activity against vancomycin-resistant VanA phenotype of Enterococcus faecium ATCC 51559 assessed as leakage of intracellular potassium ion at 10 uM measured for 10 mins by PBFI-AM dye-based spectrofluorometric analysis; format: functional, organism-based
Outline: (§5)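 Mid-log (6 h) cells washed twice and resuspended in 10 mM HEPES pH 7.2 with 0.5% glucose. Signal stabilized 60 s at RT, then 1 μM PBFI-AM added and a 2 min baseline recorded before compound.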

[11] = test system: Staphylococcus aureus; experiment: Antibacterial activity against methicillin-resistant Staphylococcus aureus ATCC 33591 assessed as induction of membrane depolarization measured at < 3 mins by DiSC3(5) dye-based spectrofluorometric analysis; format: functional, organism-based; outline: as §3
[12] = test system: Enterococcus faecium; experiment: Antibacterial activity against vancomycin-resistant VanA phenotype of Enterococcus faecium ATCC 51559 assessed as induction of membrane depolarization measured at < 3 mins by DiSC3(5) dye-based spectrofluorometric analysis; format: functional, organism-based; outline: as §3
[13] = test system: Staphylococcus aureus; experiment: Antibacterial activity against methicillin-resistant Staphylococcus aureus ATCC 33591 assessed as induction of cytoplasmic membrane permeabilization measured within 5 mins by propidium iodide uptake assay; format: functional, organism-based; outline: as §4
[14] = test system: Staphylococcus aureus; experiment: Antibacterial activity against methicillin-resistant Staphylococcus aureus ATCC 33591 assessed as leakage of intracellular potassium ion at 10 uM measured for 10 mins by PBFI-AM dye-based spectrofluorometric analysis relative to control; format: functional; outline: as §5
[15] = test system: Staphylococcus aureus; experiment: Bacteriostatic activity against methicillin-resistant Staphylococcus aureus ATCC 33591 measured over 24 hrs; format: functional, organism-based
Outline: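 MRSA in yeast-dextrose broth, starting inoculum 1.6 × 10^8 CFU/mL. […] Samples taken at 0, 1, 2, 3, 6 and 24 h, diluted 10-fold serially in saline and plated on yeast-dextrose agar. Colonies counted after 24 h at 37 °C; log10 CFU/mL reported.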

[16] = test system: Staphylococcus aureus; experiment: Bactericidal activity against methicillin-resistant Staphylococcus aureus ATCC 33591 infected in 90% human whole blood at 3.6 uM after 3 hrs; format: functional, organism-based
Outline: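 MRSA (30 μL of 10^6 CFU/mL in 0.9% saline) mixed with compound at 3.6 μM and 270 μL fresh human whole blood. Incubated 3 h at 37 °C.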

[17] = test system: Staphylococcus aureus; experiment: Antibacterial activity against methicillin-resistant Staphylococcus aureus ATCC 33591 assessed as growth inhibition measured after 20 serial passages; format: functional, organism-based
Outline: (§6)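 Serial passage: the MIC assay is run against MRSA, then cells from the one-half-MIC well of the previous assay are harvested and inoculated into fresh yeast-dextrose broth for the next MIC assay after 24 h incubation. Repeated for […] passages; MIC plotted against passage number and fold increase in MIC determined.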

[18] = test system: Staphylococcus aureus; experiment: Ratio of MIC for methicillin-resistant Staphylococcus aureus ATCC 33591 measured after 52 serial passages to MIC for methicillin-resistant Staphylococcus aureus ATCC 33591; format: functional; outline: as §6
[19] = test system: Staphylococcus aureus; experiment: Antibacterial activity against methicillin-resistant Staphylococcus aureus ATCC 33591 infected in CD-1 mouse neutropenic thigh infection model assessed as reduction of bacterial burden in thigh at 12 mg/kg, iv bid administered as 12 hrs interval measured after 24 hrs; format: functional, organism-based; design: dose 12 mg/kg
Outline: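 Neutropenic mouse thigh model: about 50 μL MRSA inoculum injected into the thigh. About 1 h later, iv treatment twice at 12 h intervals with saline, vancomycin or compound at 12 mg/kg. At 24 h, thigh homogenate dilutions plated and incubated overnight at 37 °C; titer expressed as log10 CFU/g thigh.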

SMILES | MIC [1] [µM] | MIC [2] [µM] | MIC [3] [µM] | MIC [4] [µM] | MIC [5] [µM] | Activity [6] | Activity [7] | Activity [8] | Activity [9] | Activity [10] | Activity [14] | further results
CN[C@H](CC(C)C)C(=O)N[C@H]1C(=O)N[C@@H](CC(N)=O)C(=O)N[C@H]2C(=O)N[C@H]3C(=O)N[C@H](C(=O)N[C@H](C(=O)NCCCN(C)C)c4cc(O)cc(O)c4-c4cc3ccc4O)[C@H](O)c3ccc(c(Cl)c3)Oc3cc2cc(c3O[C@@H]2O[C@H](CO)[C@@H](O)[C@H](O)[C@H]2O[C@H]2C[C@](C)(N)[C@H](O)[C@H](C)O2)Oc2ccc(cc2Cl)[C@H]1O | 0.62 | 0.61 | 1.47 | 0.63 | > 100 | inactive | inactive | inactive | inactive | inactive |  | 
CCCCCCCCCCCCCCCCCC[N+](C)(C)CCCNC(=O)[C@H]1NC(=O)[C@H]2NC(=O)[C@H](NC(=O)[C@@H]3NC(=O)[C@H](CC(N)=O)NC(=O)[C@H](NC(=O)[C@@H](CC(C)C)NC)[C@H](O)c4ccc(c(Cl)c4)Oc4cc3cc(c4O[C@@H]3O[C@H](CO)[C@@H](O)[C@H](O)[C@H]3O[C@H]3C[C@](C)(N)[C@H](O)[C@H](C)O3)Oc3ccc(cc3Cl)[C@H]2O)c2ccc(O)c(c2)-c2c(O)cc(O)cc21.O=C([O-])C(F)(F)F | 5.03 |  | 0.92 |  | 1.9 |  |  |  | Active | Active | 99% | Activity [11]: Dose-dependent effect; Activity [12]: Dose-dependent effect; Activity [13]: Dose-dependent effect
CCCCCCCCCCCCCCNCCCNC(=O)[C@H]1NC(=O)[C@H]2NC(=O)[C@H](NC(=O)[C@@H]3NC(=O)[C@H](CC(N)=O)NC(=O)[C@H](NC(=O)[C@@H](CC(C)C)NC)[C@H](O)c4ccc(c(Cl)c4)Oc4cc3cc(c4O[C@@H]3O[C@H](CO)[C@@H](O)[C@H](O)[C@H]3O[C@H]3C[C@](C)(N)[C@H](O)[C@H](C)O3)Oc3ccc(cc3Cl)[C@H]2O)c2ccc(O)c(c2)-c2c(O)cc(O)cc21 | 0.55 | 0.61 | 1 | 0.4 | 5 |  | inactive |  | inactive | inactive |  | 
CCCCCCCCCC[N+](C)(C)CCCNC(=O)[C@H]1NC(=O)[C@H]2NC(=O)[C@H](NC(=O)[C@@H]3NC(=O)[C@H](CC(N)=O)NC(=O)[C@H](NC(=O)[C@@H](CC(C)C)NC)[C@H](O)c4ccc(c(Cl)c4)Oc4cc3cc(c4O[C@@H]3O[C@H](CO)[C@@H](O)[C@H](O)[C@H]3O[C@H]3C[C@](C)(N)[C@H](O)[C@H](C)O3)Oc3ccc(cc3Cl)[C@H]2O)c2ccc(O)c(c2)-c2c(O)cc(O)cc21 | 0.31 | 0.31 | 0.3 | 0.2 | 3 |  |  |  | Active | Active | Active | Activity [11]: Dose-dependent effect; Activity [12]: Dose-dependent effect; Activity [13]: Dose-dependent effect
CN[C@H](CC(C)C)C(=O)N[C@H]1C(=O)N[C@@H](CC(N)=O)C(=O)N[C@H]2C(=O)N[C@H]3C(=O)N[C@H](C(=O)N[C@H](C(=O)O)c4cc(O)cc(O)c4-c4cc3ccc4O)[C@H](O)c3ccc(c(Cl)c3)Oc3cc2cc(c3O[C@@H]2O[C@H](CO)[C@@H](O)[C@H](O)[C@H]2O[C@H]2C[C@](C)(N)[C@H](O)[C@H](C)O2)Oc2ccc(cc2Cl)[C@H]1O [VANCOMYCIN] | 0.63 | 0.63 | 13 | 0.6 | 750 | inactive | inactive | inactive | inactive |  | 100% | Activity [15]: Dose-dependent effect; Activity [16]: Active; Activity [17]: Active; Ratio [18]: >20; Activity [19]: Active
CCCCCCCCCCCCCC[N+](C)(C)CCCNC(C)=O |  |  |  |  |  |  | inactive |  | inactive | inactive |  | 
CC[N+](C)(C)CCCNC(=O)[C@H]1NC(=O)[C@H]2NC(=O)[C@H](NC(=O)[C@@H]3NC(=O)[C@H](CC(N)=O)NC(=O)[C@H](NC(=O)[C@@H](CC(C)C)NC)[C@H](O)c4ccc(c(Cl)c4)Oc4cc3cc(c4O[C@@H]3O[C@H](CO)[C@@H](O)[C@H](O)[C@H]3O[C@H]3C[C@](C)(N)[C@H](O)[C@H](C)O3)Oc3ccc(cc3Cl)[C@H]2O)c2ccc(O)c(c2)-c2c(O)cc(O)cc21 | 0.39 | 2.42 | 1.3 | 0.45 | > 100 | inactive | inactive | inactive | inactive | inactive |  | 
CCCCCCCCCCNCCN[C@@]1(C)C[C@H](O[C@H]2[C@H](Oc3c4cc5cc3Oc3ccc(cc3Cl)[C@@H](O)[C@@H](NC(=O)[C@@H](CC(C)C)NC)C(=O)N[C@@H](CC(N)=O)C(=O)N[C@H]5C(=O)N[C@H]3C(=O)N[C@H](C(=O)N[C@H](C(=O)O)c5cc(O)c(CNCP(=O)(O)O)c(O)c5-c5cc3ccc5O)[C@H](O)c3ccc(c(Cl)c3)O4)O[C@H](CO)[C@@H](O)[C@@H]2O)O[C@@H](C)[C@H]1O [TELAVANCIN] |  |  |  |  |  |  |  |  |  |  |  | MIC90 [1]: 0.3 µM; MIC90 [2]: 0.3 µM; MIC90 [4]: 0.15 µM; MIC90 [5]: 4 µM
CN[C@H]1C(=O)N[C@@H]2Cc3ccc(cc3)Oc3cc4cc(c3O[C@@H]3O[C@H](C(=O)O)[C@@H](O)[C@H](O)[C@H]3NC(=O)CCCCCCCCC(C)C)Oc3ccc(cc3Cl)[C@@H](O)[C@@H]3NC(=O)[C@H](NC(=O)[C@@H]4NC(=O)[C@@H](NC2=O)c2cc(cc(O)c2Cl)Oc2cc1ccc2O)c1ccc(O)c(c1)-c1c(O[C@H]2O[C@H](CO)[C@@H](O)[C@H](O)[C@@H]2O)cc(O)cc1[C@@H](C(=O)NCCCN(C)C)NC3=O [DALBAVANCIN] |  |  |  |  |  |  |  |  |  |  |  | MIC90 [1]: 0.04 µM; MIC90 [2]: 0.04 µM; MIC90 [4]: 0.08 µM; MIC90 [5]: > 18 µM
CCCC[N+](C)(C)CCCNC(=O)[C@H]1NC(=O)[C@H]2NC(=O)[C@H](NC(=O)[C@@H]3NC(=O)[C@H](CC(N)=O)NC(=O)[C@H](NC(=O)[C@@H](CC(C)C)NC)[C@H](O)c4ccc(c(Cl)c4)Oc4cc3cc(c4O[C@@H]3O[C@H](CO)[C@@H](O)[C@H](O)[C@H]3O[C@H]3C[C@](C)(N)[C@H](O)[C@H](C)O3)Oc3ccc(cc3Cl)[C@H]2O)c2ccc(O)c(c2)-c2c(O)cc(O)cc21 | 0.37 | 0.6 | 1.14 | 0.31 | > 100 | inactive | inactive | inactive | inactive | inactive |  | 
